One data set deals with human V2r. To be noted: cited from earlier work; for Ki: human V2r ref 5.
The subject of data set [1] is F3II mouse mammary carcinoma cells. Description: Cell proliferation assay. The format is cell-based. To be noted: 72 h, concentration-dependent. An outline of the steps:
(§1)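 Cells seeded at 2.5×10^3 per 200 μl in complete DMEM (10% FBS, 2 mM glutamine), attached overnight. They were then exposed to peptide (100–1,500 nM) or vehicle for 72 h at 37°C, 5% CO2. MTT was added for 4 h, the product dissolved in DMSO, and absorbance read at 570 nm. Untreated control OD was set as 100% viability. Results came from at least three independent experiments, mean ± SEM.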

A further data set is described as follows: Acute toxicology study. The note with it: for ALT / AST / Creatinine / Direct bilirubin / Fibrinogen / GGT / Glucose / Hematocrit / RBC / Total protein / WBC / Weight: 72 h, mean ± SD. The format is in vivo, Wistar rats.
The test system of data set [2] is F3II cells injected into the tail vein. Description: Experimental lung metastases assay. The data set is classed as in vivo, BALB/c mice. The note with it: 0.3 μg/kg i.v., two doses (time zero and 24 h), day 21. A digest of the protocol: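 Female 8-week-old SPF BALB/c mice received 2×10^5 F3II cells in DMEM via the tail vein. Peptide at 0.3 μg/kg was given i.v. twice: at time zero and 24 h after cell injection. On day 21, lungs were excised, weighed, fixed in Bouin's solution and photographed, and lung nodules were counted.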

Another data set has as its system MDA-MB-231 xenografts. Description: MDA-MB-231 xenograft tumour progression. The format is in vivo, BALB/c athymic mice. The note with it: 0.3 μg/kg i.v. thrice weekly. An outline of the steps:
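Athymic BALB/c nude females were injected s.c. with 5×10^6 MDA-MB-231 cells in 300 μl of DMEM:Matrigel (1:1). From day 14, at tumours of ~50 mm3, mice received 0.3 μg/kg i.v. thrice weekly against a saline vehicle. Caliper volumes were calculated as 0.52 × width² × length. Growth rate is the slope of the linear regression of volume over time, mean ± SD.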

In data set [3] the test system is MCF-7 human breast carcinoma cells. Description: Cell proliferation assay. The data set is classed as cell-based. The note with it: 72-h exposure, 100–1,500 nM. A digest of the protocol: as §1
The test system of the next data set is MDA-MB-231 cells. Description: Clonogenic. The format is cell-based, human. The note with it: read-out: IC50 colony formation; MDA-MB-231, 7 days. An outline of the steps: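 MDA-MB-231 cells were grown in complete medium containing peptide (100–1,500 nM), with medium plus peptide renewed after 72 h. Colonies of >50 cells were counted 7 days after seeding. IC50 was derived by linear regression of the concentration–inhibition plot. Data are from at least three independent experiments, mean ± SEM.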

A further data set concerns F3II mammary tumours. Description: F3II subcutaneous tumour progression and spontaneous lung metastases. The data set is classed as in vivo, BALB/c mice. An outline of the steps:
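Syngeneic female BALB/c mice were injected s.c. with 2×10^5 F3II cells. Dosing started 7 days later, at tumours of ~50 mm3, with 0.3 μg/kg i.v. thrice weekly against a saline vehicle. Caliper volumes were calculated as 0.52 × width² × length. Mice were necropsied on day 50, and Bouin-fixed lungs were scored for macroscopic nodules under a dissecting microscope. Data are mean ± SD.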

Data set [4] has as its system HMVEC-L human microvascular endothelial cells. Description: Endothelial cell morphogenesis. The data set is classed as cell-based. To be noted: 100 nM, 24 h.
Another data set relates to VWF. To be noted: after i.v. injection ref 4; cited from earlier work.
Data set [5] concerns MDA-MB-231 human breast carcinoma cells. Description: Cell proliferation assay. The note with it: MDA-MB-231, tolvaptan 1,500 nM plus [V^4Q^5]dDAVP 1,500 nM. The format is cell-based. A digest of the protocol: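 MDA-MB-231 cells were seeded at 2.5×10^3 per 200 μl in complete DMEM and attached overnight. They were then given 1,500 nM test peptide alone or with the competitive V2r antagonist tolvaptan (1,500 nM) for 72 h. MTT was added for 4 h, DMSO used to solubilise, and absorbance read at 570 nm. Untreated control was set as 100%. There were at least three independent experiments, mean ± SEM.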

Marks after values point to notes of the source that are not given here.

As to 4-valine-dDAVP, the “affinity for the human V2r relative to dDAVP” value with human V2r (higher affinity than dDAVP ref 5) is listed as 10 fold. Moreover, on human V2r, the Ki is 2.2 nM.
Consider `NC(=O)CC[C@@H]1NC(=O)[C@H](Cc2ccccc2)NC(=O)[C@H](Cc2ccc(O)cc2)NC(=O)CCSSC[C@@H](C(=O)N2CCC[C@H]2C(=O)N[C@H](CCCN=C(N)N)C(=O)NCC(N)=O)NC(=O)[C@H](CC(N)=O)NC1=O` [dDAVP, 1-deamino-8-D-arginine vasopressin], for which the “cytostatic effect on F3II cells” value in [1] is given as “mild cytostatic effect”. In “Acute toxicology study” (1 μg/kg single i.v.), the ALT is reported as 22.8±3.4 IU/l, the AST amounted to 36.6±11.6 IU/l, the Creatinine was determined as 0.70 ± 0.16 mg/mL and the Direct bilirubin came to 0.13 ± 0.04 mg/dL. Further, in “Acute toxicology study” (1 μg/kg single i.v.), the Fibrinogen worked out at 221.0 ± 67.8 mg/dL, the GGT is on record as 2.8±0.8 IU/l, the Glucose is 207.0±25.7 ^d mg/dl and the Hematocrit amounted to 40.4±2.3%. For the same molecule, in the data set “Acute toxicology study” (1 μg/kg single i.v.), the RBC is on record as 5.2±0.3 10^6/ml, the Total protein turned out to be 6.6 ± 0.8 g/dL, the WBC is on record as 4.8±0.3 10^3/ml and the Weight was determined as 234.2 ± 8.1 g. In addition, in the data set “Acute toxicology study” (10 μg/kg single i.v.), the ALT turned out to be 22.6±3.4 IU/l, the AST came out at 30.0±5.6 IU/l, the Creatinine is 0.65 ± 0.08 mg/mL and the Direct bilirubin was 0.14±0.02 ^d mg/dl. Besides, in “Acute toxicology study” (10 μg/kg single i.v.), the Fibrinogen is 226.7 ± 48.4 mg/dL, the GGT is given as 2.6±0.9 IU/l, the Glucose is 218.8±20.0 ^d mg/dl and the Hematocrit came to 40.5±2.7%. In “Acute toxicology study” (10 μg/kg single i.v.), the RBC is given as 5.5±0.3 10^6/ml, the Total protein was 6.9 ± 0.5 g/dL, the WBC is on record as 4.4±0.5 10^3/ml and the Weight is 240.3 ± 9.4 g. Further, in “Acute toxicology study” (100 μg/kg single i.v.), the ALT came out at 21.3±2.1 IU/l, the AST came to 47.5±17.8 IU/l, the Creatinine was 0.70 ± 0.09 mg/mL and the Direct bilirubin is recorded as 0.17±0.03 ^d mg/dl. Besides, in the data set “Acute toxicology study” (100 μg/kg single i.v.), the Fibrinogen was 243.0 ± 63.1 mg/dL, the GGT is given as 3.0±1.2 IU/l, the Glucose is reported as 230.7±12.1 ^d mg/dl and the Hematocrit stood at 41.8±3.4%. For the same molecule, in “Acute toxicology study” (100 μg/kg single i.v.), the RBC was 5.7±0.3 10^6/ml, the Total protein was 7.0 ± 0.5 g/dL, the WBC is on record as 4.1±0.7 10^3/ml and the Weight amounted to 241.8 ± 16.8 g. Besides, in “Acute toxicology study” (reference standard, single i.v. 1, 10 or 100 μg/kg), the safety profile result is “consistent with previous observations”. Moreover, the “reduction of the number of lung nodules” value in [2] came to 32%. Moreover, the “reduction in the number of blood vessels (intratumoural vascular density)” value in the data set on MDA-MB-231 xenografts was 30%. This molecule also registered a tumour growth rate in the data set on MDA-MB-231 xenografts (mean ± SD, control 7.44±0.66) of 5.72±0.72 mm^3/day. Besides, the “effect on proliferation in MCF-7 cell cultures” value in data set [3] is “mild reduction of proliferation”. The IC50 with MDA-MB-231 cells was 1440 nM. Also, at human V2r, the Ki is 23.3 nM. Besides, the spontaneous lung metastases result in the data set on F3II mammary tumours (0.3 μg/kg i.v. thrice weekly for 6 weeks, day 50) is given as “not significant”. Also, the final tumour volume with F3II mammary tumours (0.3 μg/kg i.v. thrice weekly, mean ± SD, P>0.05, control 1822.3±1185) is reported as 1574.8±466.1 mm^3. For the same molecule, in data set [4], the capillary-like tube formation result is listed as “did not displayed any significant effects”. Besides, the “time of peak levels of VWF release” value with VWF was 60 to 90 min.
For `Cc1ccccc1C(=O)Nc1ccc(C(=O)N2CCCC(O)c3cc(Cl)ccc32)c(C)c1` (stereo not drawn) [tolvaptan], the “blockade of growth-modulating activity of [V^4Q^5]dDAVP” value in [5] is listed as “completely abolished”.

The Ki is a dissociation constant, usually derived from enzyme kinetics or from competition with a known ligand. One may read the IC50 as the concentration at which inhibition is half-maximal.

The values are drawn from paper PMC4441290 (International Journal of Oncology, 2015).
